Test results published in ChEMBL document CHEMBL3792381, “Amine-free melanin-concentrating hormone receptor 1 antagonists: Novel 1-(1H-benzimidazol-6-yl)pyridin-2(1H)-one derivatives and design to avoid CYP3A4 time-dependent inhibition” (Bioorg Med Chem, 2016).
≈ marks a conversion by molar mass, not a printed value. Calls of active or inactive are those of the source. The rule behind the calls is not given here.

How the values were obtained:
[1] = molecular target: T1, Melanin-concentrating hormone receptor 1 (Homo sapiens, UniProt Q99705); assay: Displacement of [125I]-MCH(4 to 19) from human MCHR1 expressed in CHO cell membranes after 1 hr by liquid scintillation counting
How it was run: (§1)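 Membranes from CHO cells stably expressing human or rat MCHR1, prepared by homogenization and 100,000×g centrifugation, in 20 mM Tris-HCl pH 7.5 with 5 mM EDTA and protease inhibitors. Incubated with test compound and [125I]-MCH(4–19) for 1 h at room temperature. Filtered on PEI-treated GF/C filters and counted by scintillation. Nonspecific binding defined with cold MCH(1–19). IC50 from duplicate experiment.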

[2] = molecular target: Melanin-concentrating hormone receptor 1 (Rattus norvegicus, UniProt P97639); assay: Displacement of [125I]-MCH(4-19) from rat MCHR1 expressed in CHO cell membranes after 1 hr by liquid scintillation counting; how it was run: as §1
[3] = Oral bioavailability in Sprague-Dawley rat plasma at 1 mg/kg administered through cassette dosing by LC/MS/MS analysis; assay type: ADME, organism-based
How it was run: (§2)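 Male SD rats (eight weeks old), fed, cassette-dosed iv at 0.1 mg/kg or orally at 1 mg/kg as a suspension in 0.5% methylcellulose; n = 3. Plasma obtained by centrifugation of blood, deproteinized with acetonitrile, and measured by LC/MS/MS. AUC covers 0–8 h. Bioavailability, total clearance and Vss are derived from the iv and po data.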

[4] = molecular target: T1, Melanin-concentrating hormone receptor 1; assay: Antagonist activity at human MCHR1 expressed in CHO cells assessed as change in MCH(4 to 19)-stimulated Ca2+ concentration by Ca2+ mobilization assay; assay type: functional, cell-based
How it was run: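 CHO dhfr− cells stably transfected with human MCHR1 (clone 4), seeded at 20000 cells/well and cultured about 24 h. Loaded with Fluo4 calcium dye for 30 min at 37 °C. Test compound in 10 mM HEPES pH 7.4 buffer with 0.1% BSA added, then MCH(4–19) at 2 nM final. Fluorescence read every 2 s; inhibition rate (%) taken relative to ligand-alone and DMSO-alone wells.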

[5] = Total clearance in Sprague-Dawley rat plasma at 0.1 mg/kg, iv administered through cassette dosing by LC/MS/MS analysis; assay type: ADME, organism-based; how it was run: as §2
[6] = Volume of distribution in steady state in Sprague-Dawley rat plasma at 0.1 mg/kg, iv administered through cassette dosing by LC/MS/MS analysis; assay type: ADME, organism-based; details: read-out: Vdss; how it was run: as §2
[7] = Cmax in Sprague-Dawley rat at 1 mg/kg, po administered through cassette dosing by LC/MS/MS analysis; assay type: ADME, organism-based; parameters: dose 1 mg/kg, route oral; details: in vivo; how it was run: as §2
[8] = Tmax in Sprague-Dawley rat plasma at 1 mg/kg, po administered through cassette dosing by LC/MS/MS analysis; assay type: ADME, organism-based; how it was run: as §2
[9] = AUC( 0 to 8 hrs) Sprague-Dawley rat plasma at 1 mg/kg, po administered through cassette dosing by LC/MS/MS analysis; assay type: ADME, organism-based; parameters: dose 1 mg/kg, time < 8 hr, route oral; how it was run: as §2
Rattus norvegicus [10] = assay: Anorectic effect in DIO-F344/Jcl rat assessed as inhibition of food intake at 3 mg/kg, po administered 2 hrs before onset of dark period for 2 days; assay type: functional
How it was run: (§3)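 Male DIO-F344/Jcl rats, 45 weeks old, on high-fat diet from 5 weeks of age, singly housed on powdered high-fat diet and habituated to oral dosing with tap water. Grouped by day-0 food intake and body weight. Dosed orally once daily, suspended in 0.5% methylcellulose at 2 mL/kg, 2 h before dark onset, for 2 days; n = 6. Cumulative 2-day food intake is expressed relative to the vehicle group.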

Rattus norvegicus [11] = assay: Anorectic effect in DIO-F344/Jcl rat assessed as inhibition of food intake at 10 mg/kg, po administered 2 hrs before onset of dark period for 2 days; assay type: functional; parameters: scale not given: the % may be the effect or the level left; how it was run: as §3
[12] = Solubility of compound at pH 6.8; assay type: physicochemical; details: buffer
CYP3A4 = CYP3A4 (Homo sapiens, UniProt P08684); assay: Time dependent inhibition of CYP3A4 in human liver microsomes assessed as conversion of testosterone to 6beta-hydroxytestosterone by measuring remaining activity at 30 uM by UPLC analysis in presence of NADPH generating system; assay type: ADME; details: read-out: Activity
How it was run: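 Single-point assay: test compound at 30 µM preincubated with human liver microsomes at 37 °C in phosphate buffer pH 7.4 with an NADPH-generating system. Residual CYP3A4 activity then measured as testosterone 6β-hydroxylation by UPLC. Percent remaining = activity with preincubation (% of DMSO control) over activity without preincubation; n = 2.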

Rattus norvegicus [13] = assay: Anorectic effect in DIO-F344/Jcl rat assessed as cumulative food intake at 1 mg/kg, po dosed for 2 weeks and measured every 2 or 3 days relative to vehicle control; assay type: functional
How it was run: (§4)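 Male DIO-F344 rats (41 weeks old), on high-fat diet D12451 from 5 weeks of age, singly housed, given powder high-fat diet, habituated to oral dosing with tap water, grouped by day-0 food intake and body weight. Oral gavage once daily, suspended in 0.5% methylcellulose at 2 mL/kg, 1–3 h before dark onset, for 2 weeks (n = 5 or 6). Body weight taken before dosing, expressed as % of initial. Food intake every 2 or 3 days. Vehicle-treated and sibutramine-treated groups included.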

Rattus norvegicus [14] = assay: Antiobesity activity in DIO-F344/Jcl rat assessed as reduction in body weight at 1 mg/kg, po dosed for 2 weeks and measured every 2 or 3 days relative to vehicle control; assay type: functional; parameters: scale not given: the % may be the effect or the level left; how it was run: as §4
Rattus norvegicus [15] = assay: Anorectic effect in orally dosed DIO-F344/Jcl rat assessed as inhibition of food intake administered 2 hrs before onset of dark period for 2 days; assay type: functional, organism-based; how it was run: as §3
Rattus norvegicus [16] = assay: Antiobesity activity in DIO-F344/Jcl rat assessed as reduction in body weight at 3 mg/kg, po dosed for 2 weeks and measured every 2 or 3 days relative to vehicle control; assay type: functional; parameters: scale not given: the % may be the effect or the level left
How it was run: (§5)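 DIO-F344 rats, 41 weeks old, habituated and grouped as for the 2-day study. Dosed orally once daily for 2 weeks in 0.5% methylcellulose at 2 mL/kg, 1–3 h before dark onset, after weighing; n = 5 or 6. Food intake measured every 2 or 3 days; body weight change expressed as percent of initial weight; sibutramine was the positive control.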

Rattus norvegicus [17] = assay: Antiobesity activity in DIO-F344/Jcl rat assessed as reduction in body weight at 10 mg/kg, po dosed for 2 weeks and measured every 2 or 3 days relative to vehicle control; assay type: functional; parameters: scale not given: the % may be the effect or the level left; how it was run: as §5
Rattus norvegicus [18] = assay: Anorectic effect in DIO-F344/Jcl rat assessed as cumulative food intake at 3 mg/kg, po dosed for 2 weeks and measured every 2 or 3 days relative to vehicle control; assay type: functional; how it was run: as §5
Rattus norvegicus [19] = assay: Anorectic effect in DIO-F344/Jcl rat assessed as cumulative food intake at 10 mg/kg, po dosed for 2 weeks and measured every 2 or 3 days relative to vehicle control; assay type: functional; how it was run: as §5
Plasma = assay: Free plasma concentration in DIO-F344/Jcl rat at 10 mg/kg, po; assay type: ADME, organism-based; details: in vivo
How it was run: (§6)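 Trough plasma concentration taken in the 2-week repeated oral dosing study in DIO-F344 rats. Unbound concentration obtained from total concentration and the unbound fraction in DIO rat plasma.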

[20] = Fraction unbound in po dosed DIO-F344/Jcl rat plasma; assay type: ADME, organism-based
Rattus norvegicus [21] = assay: Trough plasma concentration in DIO-F344/Jcl rat at 10 mg/kg, po; assay type: ADME, organism-based; details: in vivo, read-out: Cmin; how it was run: as §6
[22] = Ratio of drug level in brain to plasma in po dosed DIO-F344/Jcl rat; assay type: ADME, organism-based; details: brain and plasma, read-out: BPR
Mus musculus [23] = assay: Antiobesity activity in MCHR1-deficient mouse assessed as reduction in body weight at 10 and 30 mg/kg, po dosed for 3 days; assay type: functional, organism-based
How it was run: (§7)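 Male MCHR1-deficient and wild-type littermate mice, 27 weeks old, on high-fat diet from 7 weeks of age, housed individually and acclimated to tap-water dosing. Grouped by food intake from day −4 to day −1 and by day −1 body weight. Dosed orally once daily for 3 days in 0.5% methylcellulose at 10 mL/kg; n = 6. Body weight change and cumulative food intake measured over the 3 days.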

Mus musculus [24] = assay: Antiobesity activity in wild-type litter mate mouse assessed as reduction in body weight at 10 and 30 mg/kg, po dosed for 3 days; assay type: functional, organism-based; how it was run: as §7
Mus musculus [25] = assay: Anorectic effect in MCHR1-deficient mouse assessed as reduction in food intake at 10 and 30 mg/kg, po dosed for 3 days; assay type: functional, organism-based; how it was run: as §7
Brain = assay: Drug uptake in po dosed DIO-F344/Jcl rat brain; assay type: ADME, organism-based; details: in vivo

T1 sequence (Q99705 whole entry): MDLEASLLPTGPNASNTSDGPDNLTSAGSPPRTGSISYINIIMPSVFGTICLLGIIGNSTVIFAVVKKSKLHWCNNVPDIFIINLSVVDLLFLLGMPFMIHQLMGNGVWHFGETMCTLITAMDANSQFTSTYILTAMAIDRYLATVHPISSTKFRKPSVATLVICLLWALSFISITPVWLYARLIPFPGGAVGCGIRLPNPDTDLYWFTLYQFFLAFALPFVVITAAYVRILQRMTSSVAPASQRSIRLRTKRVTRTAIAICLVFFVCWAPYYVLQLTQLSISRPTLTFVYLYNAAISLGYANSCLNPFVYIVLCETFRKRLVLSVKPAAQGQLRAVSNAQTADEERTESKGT
Sequence of Melanin-concentrating hormone receptor 1 (Rattus norvegicus, UniProt P97639) (P97639 whole entry): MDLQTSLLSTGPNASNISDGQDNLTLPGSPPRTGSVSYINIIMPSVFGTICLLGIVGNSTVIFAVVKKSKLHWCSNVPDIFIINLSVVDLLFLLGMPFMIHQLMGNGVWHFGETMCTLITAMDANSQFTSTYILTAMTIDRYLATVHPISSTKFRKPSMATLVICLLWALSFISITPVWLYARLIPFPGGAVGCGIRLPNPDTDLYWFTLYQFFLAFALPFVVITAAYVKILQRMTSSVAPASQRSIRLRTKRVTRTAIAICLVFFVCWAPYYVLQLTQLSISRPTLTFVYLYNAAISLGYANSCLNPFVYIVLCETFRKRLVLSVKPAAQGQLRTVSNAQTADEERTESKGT
Sequence of CYP3A4 (P08684 whole entry): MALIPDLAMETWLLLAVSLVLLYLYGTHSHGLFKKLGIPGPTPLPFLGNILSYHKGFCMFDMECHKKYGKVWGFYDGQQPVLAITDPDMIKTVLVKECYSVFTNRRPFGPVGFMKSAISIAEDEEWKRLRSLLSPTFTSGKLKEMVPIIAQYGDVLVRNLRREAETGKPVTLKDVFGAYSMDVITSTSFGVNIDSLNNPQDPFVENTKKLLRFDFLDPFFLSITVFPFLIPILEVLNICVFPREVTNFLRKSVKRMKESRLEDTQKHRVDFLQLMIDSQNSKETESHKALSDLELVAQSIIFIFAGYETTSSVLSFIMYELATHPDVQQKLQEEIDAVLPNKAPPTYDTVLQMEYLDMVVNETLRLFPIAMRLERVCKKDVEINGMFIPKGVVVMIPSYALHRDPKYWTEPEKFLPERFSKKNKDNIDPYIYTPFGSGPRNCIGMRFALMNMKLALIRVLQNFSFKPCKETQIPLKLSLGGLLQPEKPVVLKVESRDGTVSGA

Compound `Cn1c(C2CC2)nc2ccc(-n3ccc(OCc4ccccc4Cl)cc3=O)cc21` has an IC50 [1] of 0.16 µM and an IC50 [2] of 0.14 µM.

`Cn1c(CC2CC2)nc2ccc(-n3ccc(OCc4ccc(F)cc4)cc3=O)cc21` showed an IC50 [1] of 0.09 µM and an IC50 [2] of 0.14 µM.

`Cn1c(C2CC2)nc2ccc(-n3ccc(OCc4ccc(Cl)cc4)cc3=O)cc21` gave an IC50 [1] of 0.035 µM and an IC50 [2] of 0.021 µM.

`Cn1c(C2CC2)nc2ccc(-n3ccc(OCc4ccccc4)cc3=O)cc21` gave an IC50 [1] of 0.045 µM and an IC50 [2] of 0.043 µM.

`Cn1c(C2CC2)nc2ccc(-n3ccc(OCc4ncc(Cl)cn4)cc3=O)cc21` gave an IC50 [1] of over 1 µM and an IC50 [2] of 0.9 µM.

Work on `Cc1c(C2CC2)nc2ncc(-n3ccc(OCc4ccc(Cl)cc4)cc3=O)cn12` yielded an IC50 [1] of over 1 µM.

For `CCc1nc2ccc(-n3ccc(OCc4ccc(F)cc4)cc3=O)cc2n1C`, the IC50 [1] was 0.048 µM and the IC50 [2] was 0.038 µM.

Work on `Cn1c(C2CCC2)nc2ccc(-n3ccc(OCc4ccc(F)cc4)cc3=O)cc21` yielded an IC50 [1] of 0.24 µM and an IC50 [2] of 0.21 µM.

Work on `Cn1c(C2CC2)nc2ccc(-n3ccc(OCc4ccc(C(F)(F)F)s4)cc3=O)cc21` yielded a bioavailability [3] of 57%, an IC50 [4] of 0.018 µM and a clearance [5] of 4.75 mL/min/kg. For the same compound, the Vd [6] was 0.979 L/kg, the Cmax [7] was 298 ng/mL and the Tmax [8] was 2.7 h. The AUC(0-t) at 8 h [9] was 2020 ng·h/mL, the Activity (Rattus norvegicus [10]) was “Active” and the Activity (Rattus norvegicus [11]) was 20.3%. It also gave a solubility [12] of 0.25 µg/mL (≈ 0.561 µM), an IC50 [1] of 0.016 µM and an IC50 [2] of 0.013 µM. For the same compound, the activity at 30 µM (CYP3A4) was 97%.

`CCCn1c(C2CC2)nc2ccc(-n3ccc(OCc4ccc(Cl)cc4)cc3=O)cc21` showed an IC50 [1] of 0.085 µM and an IC50 [2] of 0.11 µM.

In the case of `CCn1c(C2CC2)nc2ccc(-n3ccc(OCc4ccc(Cl)cc4)cc3=O)cc21`, the IC50 [1] is reported as 0.037 µM and the IC50 [2] is reported as 0.034 µM.

`CC(C)CC(N(C)C)C1(c2ccc(Cl)cc2)CCC1` (stereo unspecified) [SIBUTRAMINE] gave an Activity (Rattus norvegicus [13]) of 18.7% and an Activity (Rattus norvegicus [14]) of 3.1%.

Compound `Cn1c(C2CC2)nc2ccc(-n3ccc(OCc4ccc(Cl)s4)cc3=O)cc21` has a bioavailability [3] of 23%, an IC50 [4] of 0.024 µM and a clearance [5] of 7.5 mL/min/kg. The Vd [6] was 0.92 L/kg, the Cmax [7] was 165 ng/mL and the Tmax [8] was 1 h. It also gave an AUC(0-t) at 8 h [9] of 515 ng·h/mL, an Activity (Rattus norvegicus [10]) of 11.6% and an Activity (Rattus norvegicus [11]) of 36.5%. For the same compound, the Activity (Rattus norvegicus [15]) was “Dose-dependent effect”, the Activity (Rattus norvegicus [16]) was 2.2% and the Activity (Rattus norvegicus [17]) was 4.1%. It also gave an Activity (Rattus norvegicus [18]) of 11.6%, an Activity (Rattus norvegicus [19]) of 20.9% and a solubility [12] of 2.3 µg/mL (≈ 5.58 µM). The “Cp(f)” value (Plasma) was 15.8 nM, the fraction unbound [20] was 0.02 and the concentration (Rattus norvegicus [21]) was 790 nM. The Kp [22] was 0.5, the Activity (Mus musculus [23]) was “inactive” and the Activity (Mus musculus [24]) was “Dose-dependent effect”. For the same compound, the Activity (Mus musculus [25]) was “Dose-dependent effect”, the Drug uptake (Brain) was “Active” and the IC50 [1] was 0.019 µM. It also gave an IC50 [2] of 0.011 µM and an activity at 30 µM (CYP3A4) of 83%.

For `Cc1c(C2CC2)nc2cnc(-n3ccc(OCc4ccc(Cl)cc4)cc3=O)cn12`, the IC50 [1] was 0.044 µM.
